High-throughput results deposited in PubChem BioAssay by several laboratories.
The list is not random: actives were taken first. Their share in the collection is about 1.1%.
SENP1 inh – inhibitors of human SENP1 SUMO protease catalytic domain. hit rate 0.21% among 360,000. AID 624204. inhibition, % at 10 µM. recombinant SENP1 catalytic domain, CyPet-SUMO1-YPet FRET cleavage. Q9P0U3;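 active means inhibition at least 30% at 10 µM, raw YFP signal under a set limit, fluorescence ratio 0.5 to 1.5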
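Material – human SENP1 catalytic domain · Input – SENP1 enzyme, 20 pM final · Compound dosing – single concentration of 10 µM compound, 0.5% DMSO final · Timing – enzyme reaction for 50 min at room temperature, dark · Measured by – FRET fluorescence in CFP and YFP emission channels · Control set – no-enzyme wells low, DMSO-plus-enzyme wells high control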
iPSC survival up – hiPSC single-cell survival enhancement; ATPlite luminescence; 100% = ROCK inhibitor wells, 0% = DMSO; survival enhancement, % at 20 µM; hit rate 0.044% among 360,000; in the data active means survival enhancement above about 18%;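 further: cells exposed to compounds for 16 hours before the ATP read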
ABCB6 inh 2 – blocks the human ABCB6 transporter; Q9NP58; K562-ABCB6 porphyrin accumulation, flow cytometry, 1 h; stronger effect = lower value; fluorescence ratio to DMSO, % at 10 µM; hit rate 0.19% among 360,000; AID 602162;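 active means fluorescence ratio to DMSO below 75%, the collection mean minus 3 SD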;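 further: signal is porphyrin accumulated inside mitochondria; lower ratio means ABCB6 inhibition with less porphyrin fluorescence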
Target sequence (Q9NP58 whole entry, looked up): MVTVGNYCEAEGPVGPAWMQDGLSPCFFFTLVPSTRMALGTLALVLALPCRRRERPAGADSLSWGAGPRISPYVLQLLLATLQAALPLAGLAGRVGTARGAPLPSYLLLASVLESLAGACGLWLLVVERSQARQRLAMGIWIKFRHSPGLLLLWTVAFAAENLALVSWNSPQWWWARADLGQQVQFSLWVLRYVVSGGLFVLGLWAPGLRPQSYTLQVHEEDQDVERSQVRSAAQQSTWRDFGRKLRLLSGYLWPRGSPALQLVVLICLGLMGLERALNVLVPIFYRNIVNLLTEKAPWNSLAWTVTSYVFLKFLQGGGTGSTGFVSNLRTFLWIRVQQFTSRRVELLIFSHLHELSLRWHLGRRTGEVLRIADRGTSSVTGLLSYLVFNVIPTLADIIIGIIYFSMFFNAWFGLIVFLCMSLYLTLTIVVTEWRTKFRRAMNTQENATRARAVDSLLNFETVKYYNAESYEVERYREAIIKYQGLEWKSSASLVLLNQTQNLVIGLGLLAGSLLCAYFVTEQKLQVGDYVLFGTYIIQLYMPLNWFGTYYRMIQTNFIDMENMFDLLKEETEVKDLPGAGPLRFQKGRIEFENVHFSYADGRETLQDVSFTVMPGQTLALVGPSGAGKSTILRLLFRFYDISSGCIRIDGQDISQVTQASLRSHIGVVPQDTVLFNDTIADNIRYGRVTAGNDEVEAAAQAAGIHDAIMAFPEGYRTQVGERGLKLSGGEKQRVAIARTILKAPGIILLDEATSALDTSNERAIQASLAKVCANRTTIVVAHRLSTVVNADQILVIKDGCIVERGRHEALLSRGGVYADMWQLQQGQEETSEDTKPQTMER
FAS-TE inh – blocks the thioesterase domain of human fatty acid synthase | recombinant FAS-TE, OMFH fluorogenic substrate, fluorescence endpoint | inhibition, % at 15 µM | hit rate 0.67% among 360,000 | AID 602261;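 active means compounds whose normalised, plate-corrected inhibition of enzyme fluorescence in the single-dose primary screen is 50% or more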
ABCB6 inh CP1 – human ABCB6 transporter inhibition. shares compounds with ABCB6 inh 2. K562-ABCB6 porphyrin accumulation, flow cytometry, 1 h; stronger effect = lower value. ratio response (% of DMSO), % at 10 µM. 700 tested, under 10 active. AID 602430;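 active means repeat-averaged ratio response below 75% of DMSO, the collection mean minus 3 SD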;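 further: median porphyrin fluorescence at 575 nm with 488 nm excitation from mitochondria; lower ratio means less porphyrin signal so ABCB6 inhibition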
Large screens that a line does not name were inactive (follow-up assays come after a bar, where shown).

CC(C)CC(=O)Nc1nnc(CSCc2ccc(F)cc2)s1	none
CCCOc1ccc(CC(=O)NCCc2ccccc2)cc1OC	none
Cc1cc(NC(=O)c2cccc(S(=O)(=O)N3CCCCCC3)c2)no1	ABCB6 inh 2 70 | ABCB6 inh CP1 inactive
CCn1cc([N+](=O)[O-])c(C(=O)N2N=C3/C(=C/c4cccs4)CCCC3C2c2cccs2)n1 (stereo not drawn)	ABCB6 inh 2 66 | ABCB6 inh CP1 inactive
Cc1cccn2c(=O)c3cc(S(=O)(=O)c4ccccc4)c(=N)n(Cc4ccco4)c3nc12	ABCB6 inh 2 66 | ABCB6 inh CP1 inactive
O=[N+]([O-])c1ccc(Nc2c3ccccc3nc3ccccc23)cc1	none
CCSc1nc2sc3c(c2c(=O)[nH]1)CC(C)(CC)OC3 (stereo not drawn)	ABCB6 inh 2 61 | ABCB6 inh CP1 inactive
CC(Oc1ccc2c3c(c(=O)oc2c1)CCCC3)C(=O)NCc1cccnc1 (stereo not drawn)	ABCB6 inh 2 58 | ABCB6 inh CP1 inactive
O=C(NC1CCCCC1)c1cc(S(=O)(=O)N2CCOCC2)ccc1Cl	none
Nc1ccc(C(=O)N/N=C/c2ccc(N3CCOCC3)s2)cc1	none
CCOC(=O)CN1C(c2ccc(O)cc2)Nc2ccc(Br)cc2C1c1ccccc1 (stereo not drawn)	ABCB6 inh 2 73 | ABCB6 inh CP1 inactive
O=c1c2c(-c3cccs3)csc2ncn1-c1ccccc1	ABCB6 inh 2 47 | ABCB6 inh CP1 inactive
CC(=O)Nc1ccc(-c2ccnc3c2CC(C(=O)Nc2ccccc2)O3)cc1 (stereo not drawn)	none | ABCB6 inh CP1 inactive
O=C(Nc1ccc(Cl)cc1)c1csc(-c2ccncc2)n1	none
Cc1ccc(N2C(=O)N3[C@H](c4ccc(F)cc4)[C@@H]4C(=O)N(C5CCCCC5)C(=O)[C@@H]4[C@]3(C)C2=O)cc1	none
CC1(C(=O)NS(=O)(=O)c2cccs2)CCN1C(=O)C1(c2ccccc2)CCCC1 (stereo not drawn)	ABCB6 inh 2 72 | ABCB6 inh CP1 inactive
O=C(NCc1ccc2c(c1)OCO2)c1ccc(Cl)c(S(=O)(=O)N2CCOCC2)c1	ABCB6 inh 2 53 | ABCB6 inh CP1 inactive
CC(=O)N(CC#CCN(C(C)=O)c1ccccc1)c1ccccc1	none
Cc1ccccc1C(=O)N1CCN(c2ccc(NC(=O)Cc3ccccc3)cc2)CC1	none
CC(C(=O)NCC1(c2ccccc2)CCCC1)N1CCOCC1 (stereo not drawn)	ABCB6 inh 2 60 | ABCB6 inh CP1 inactive
C#CCNC(=O)C[C@@H]1C[C@@]2(C(=O)OCC)CCC=C2N(Cc2ccc(Cl)cc2Cl)C1=O	none
CC1(C(=O)NS(=O)(=O)c2cccs2)CCN1C(=O)C1(c2ccc(Cl)cc2)CC1 (stereo not drawn)	none
CCn1c(=O)n(CC)c2cc(N3CCCC3)c(NC(=O)c3ccccc3C)cc21	ABCB6 inh 2 64 | ABCB6 inh CP1 inactive
CC1=CC(C)(C)N2C(=O)C3(C(C#N)=C(N)Oc4cc(C)oc(=O)c43)c3cc(C)cc1c32 (stereo not drawn)	ABCB6 inh 2 67 | ABCB6 inh CP1 inactive
CN(Cc1ccccc1)C(=O)CCS(=O)(=O)c1ccc2c(c1)oc(=O)n2C	none
O=C(c1ccccc1)N1CCC(c2nc3c(nnn3Cc3ccccc3Cl)c(=O)[nH]2)CC1	none | ABCB6 inh CP1 inactive
O=C(Nc1ccc2c(c1)OCCO2)C(C1CC1)n1c(=O)c(-c2cc3ccccc3[nH]2)nc2ccccc21 (stereo not drawn)	none (no result: iPSC survival up, ABCB6 inh 2, FAS-TE inh)
COc1ccc(NC(=O)C2Cc3c(-c4cccc(F)c4)ccnc3O2)cc1OC (stereo not drawn)	ABCB6 inh 2 69 | ABCB6 inh CP1 inactive
Cc1ccc2c(c1)C(c1ccccc1)CC(=O)O2 (stereo not drawn)	none
Cc1ccc(CNC(=O)c2ccc3c(=O)n(CC4CCCO4)c(=S)[nH]c3c2)cc1 (stereo not drawn)	none
O=C(Nc1cccc(Oc2ccccc2)c1)C1Cc2c(-c3ccc4c(c3)OCO4)ccnc2O1 (stereo not drawn)	none | ABCB6 inh CP1 inactive
COC(=O)c1c(NC(=O)Cc2ccc(OC)c(S(=O)(=O)N3CCOCC3)c2)sc(C)c1C	none
Cc1c(NS(=O)(=O)c2cccc(C(=O)Nc3cccc(F)c3)c2)c(=O)n(-c2ccccc2)n1C	none
O=C(c1ccccc1Cl)N1CCC(c2nc3c(nnn3Cc3ccco3)c(=O)[nH]2)CC1	none
Cc1cc(C(=O)Nc2c(F)cc(F)cc2Br)n(-c2ccccc2)n1	none
CC1(C(=O)NS(=O)(=O)C2CC2)CCN(C(=O)c2ccccc2F)C1 (stereo not drawn)	none
COc1ccc(-c2c(-c3ccc(S(C)(=O)=O)cc3)sc3ccc(OC)cc23)cc1	none
O=C(c1cncs1)N1CCCC(CNS(=O)(=O)c2cccs2)C1 (stereo not drawn)	none
CC(C)(CNS(=O)(=O)c1cccs1)N1CCOCC1	none
CCN(CC)C(=O)[C@H]1CC(CC(=O)NCc2ccc(OC)c(OC)c2)C(=O)N2CCc3c([nH]c4ccc(OC)cc34)[C@]12C (stereo partly drawn)	ABCB6 inh 2 64 | ABCB6 inh CP1 inactive
COCc1cc(C)nc(SCC(=O)N2CCC(C)CC2)c1C#N	ABCB6 inh 2 58 | ABCB6 inh CP1 inactive
CCn1c(=O)c(C(=O)CN(C)CC(=O)Nc2ccccc2Br)c(N)n(Cc2ccccc2)c1=O	none
O=C(c1cc(-c2cccs2)nc2ccccc12)N1CCN(S(=O)(=O)c2ccccc2)CC1	none
CCC(=O)Nc1ccc(N2CCN(C(=O)c3ccccc3C)CC2)cc1	ABCB6 inh 2 65 | ABCB6 inh CP1 inactive
N#CC1(NC(=O)COC(=O)/C=C/c2ccc3ccccc3n2)CCCCC1	none
Cc1ccc(C(=O)CCC(=O)Nc2cc(C)ccn2)cc1	none
COc1ccc(C(=O)N2CCN=C2c2ccccc2)cc1OC	ABCB6 inh 2 73 | ABCB6 inh CP1 inactive
COC(=O)CCC(=O)Nc1cc(Cl)cc(Cl)c1	ABCB6 inh 2 72 | ABCB6 inh CP1 inactive
CC(C)(C)c1cc(NC(=O)COC(=O)c2ccc3c(=O)n4c(nc3c2)CCC4)n(-c2ccccc2)n1	ABCB6 inh 2 69 | ABCB6 inh CP1 inactive
C[C@H](CO)N1C[C@H](C)[C@@H](CN(C)C(=O)Nc2ccccc2)Oc2c(NS(=O)(=O)c3cccs3)cccc2C1=O	none
CCOc1ccc(C(=O)NCC(=O)NCC2CCCCC2)cc1OCC	none
COC(CNC(=O)c1cnn2c(C)c(Cc3ccccc3)c(C)nc12)OC	none | ABCB6 inh CP1 inactive
COc1ccc(NC(=O)C2Cc3c(-c4cccc(NC(C)=O)c4)ccnc3O2)cc1 (stereo not drawn)	none | ABCB6 inh CP1 inactive
CC1(C(=O)N2CCN(C(=O)c3ccco3)CC2)CCN1Cc1ccccc1OC(F)F (stereo not drawn)	ABCB6 inh 2 70 | ABCB6 inh CP1 inactive
CC(=O)Nc1cccc(-c2ccnc3c2CC(C)(C(=O)Nc2cccc(C(F)(F)F)c2)O3)c1 (stereo not drawn)	none | ABCB6 inh CP1 inactive
